Laboratory results from publication PMC5820113 (Neuropharmacology, 2017).
Where two headings read alike, the source gives them in different places.

How the values were obtained:
[1] = tested on: METH self-administration; test: Intravenous METH self-administration, short access; type: in vivo, rat; settings: for reduction of METH intake: ShA rats (Supplemental Figure S2)
Summary of the method: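 Rats (225-275 g at start, reverse light cycle, free food/water) trained on i.v. METH, 10-15 sessions, then 10 FR1 sessions of 1 h (ShA) or 6 h (LgA) access. Test compound i.p. (vehicle up to 100 mg/kg), 30 min or 1 h pretreatment, then FR1 session; Latin-square, within-subjects. Mean ± SEM; ANOVA or paired t-test vs vehicle, Holm-Sidak.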

[2] = tested on: saccharin self-administration; test: Saccharin self-administration; type: in vivo, rat; settings: rats (Supplemental Figure S3)
[3] = tested on: locomotion; test: Locomotion during saccharin self-administration; type: in vivo, rat; settings: rats (Supplemental Figure S3)
[4] = Phase I metabolic stability in rat liver microsomes; type: in vitro ADME
[5] = biological target: dopamine transporter (DAT); settings: read-out: Ki, DAT affinity; ref Cao et al, 2016; Zhang et al, 2017; cited from earlier work
[6] = Plasma and brain levels after single i.p. dose in rats; type: in vivo; settings: rat
Summary of the method: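 Rats given a single 10 mg/kg i.p. dose, freshly prepared in 10% DMSO and 10% Tween 80 diluted with sterile saline. At 30 and 120 min (n = 3 per time point), CO2 euthanasia. Heparinized cardiac-puncture blood was spun at once for plasma. Brain was dissected and flash-frozen at -80°C.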

[7] = tested on: sigma-1 receptors; settings: ref Cao et al, 2016, cited from earlier work; for sigma-1/DAT binding ratio: ratio of binding affinities, Hiranita et al, 2017
[8] = ref Cao et al, 2016; cited from earlier work
[9] = mouse, previously conducted; ref Supplemental Material; cited from earlier work
[10] = tested on: cocaine-induced locomotion; settings: ref Zhang et al, 2017; cited from earlier work
[11] = tested on: cocaine self-administration; settings: cited from earlier work
[12] = tested on: cocaine-induced reinstatement; settings: ref Zhang et al, 2017; cited from earlier work
[13] = tested on: sucrose self-administration; settings: rats; ref Zhang et al, 2017; cited from earlier work
[14] = tested on: brain stimulation reward; settings: cited from earlier work
[15] = tested on: locomotion; settings: cited from earlier work
[16] = tested on: METH self-administration; settings: cited from earlier work
[17] = all doses tested i.p. (JJC8-088 3, 10, 30 mg/kg; JJC8-089 1, 3, 10, 30 mg/kg)
[18] = 10 mg/kg i.p., 30 min post-administration
[19] = 10 mg/kg i.p., 2 h (120 min) post-administration
[20] = 100 mg/kg i.p., 1 h pretreatment, vs vehicle
[21] = 10-30 mg/kg, ref Zhang et al (2017)
[22] = rats, ref Hiranita et al, 2014, 2017

[O-][S+](CCN1CCN(CC(O)Cc2ccccc2)CC1)C(c1ccc(F)cc1)c1ccc(F)cc1 (stereo not drawn) [JJC8-088, 1-[4-(2-[(bis[4-fluorophenyl]methyl)sulfinyl]ethyl)piperazin-1-yl]-3-phenylpropan-2-ol]
METH intake, LgA rats entire 6 h session ([1]; all doses tested i.p. (3, 10, 30 mg/kg)): did not affect
METH intake, LgA rats first hour [1, 17]: did not significantly change
METH intake, ShA rats 1 h session [1, 17]: did not significantly change
saccharin (sweetened water) self-administration [2]: increased
locomotion [3]: increased
half-life [4]: 39 min
Ki [5]: 2.53 nM
levels in both brain and plasma ([6]; 10 mg/kg i.p., 30 min and 2 h): low levels
brain level [6, 18]: very little
brain level [6, 19]: nearly undetectable
sigma-1/DAT binding ratio [7]: > 100
Ki ([7]; read-out: Ki, sigma1 receptors): 336 nM
t1/2 in mouse liver microsomes [8]: 12.9 min

Fc1ccc(C(SCCNCCCc2ccccc2)c2ccc(F)cc2)cc1 [JJC8-016, N-[2-([bis(4-fluorophenyl)methyl]thio)ethyl]-3-phenylpropan-1-amine]
METH intake, LgA rats entire 6 h session ([1]; 30 mg/kg i.p., vs vehicle): significantly decreased
METH intake, LgA rats first hour ([1]; 30 mg/kg i.p., vs vehicle): significantly decreased
METH intake, ShA rats 1 h session ([1]; 30 mg/kg i.p., vs vehicle): significantly decreased
reduction of self-administration ([1]; LgA rats, 1 h time point (Supplemental Figure S2)): > 50%
reduction of METH intake [1]: > 50%
saccharin (sweetened water) self-administration [2]: significantly reduced
locomotion [3]: without causing significant locomotor effects
half-life [4]: 9 min
brain penetration [9]: good brain penetration
cocaine-induced locomotion [10]: effectively inhibited
cocaine self-administration ([11]; ref Zhang et al, 2017): effectively inhibited
cocaine-induced reinstatement [12]: effectively inhibited
sucrose self-administration [13]: reduce
intracranial self-stimulation ([14]; ref Zhang et al, 2017): without affecting
affinity for sigma-1 receptors [7]: high affinities
locomotor activity ([15]; ref Zhang et al, 2017): without affecting

CC(O)CN1CCN(CC[S+]([O-])C(c2ccc(F)cc2)c2ccc(F)cc2)CC1 (stereo not drawn) [JJC8-091, 1-[4-(2-[(bis[4-fluorophenyl]methyl)sulfinyl]ethyl)piperazin-1-yl]propan-2-ol]
METH intake, LgA rats entire 6 h session ([1]; 10 mg/kg i.p., vs vehicle): significant reduction
METH intake, LgA rats entire 6 h session ([1]; 30 mg/kg i.p., vs vehicle): significant reduction
METH intake, LgA rats entire 6 h session ([1]; 56 mg/kg i.p., vs vehicle): significant reduction
METH intake, LgA rats first hour ([1]; 56 mg/kg i.p., vs vehicle): decreased
METH intake, ShA rats 1 h session ([1]; 56 mg/kg i.p., vs vehicle): decreased
saccharin (sweetened water) self-administration [2]: significantly reduced
locomotion [3]: without causing significant locomotor effects
half-life [4]: 126 min
Ki [5]: 289 nM
brain level [6, 18]: 0.45 ± 0.18 nmol/g
brain level [6, 19]: 0.30 ± 0.015 nmol/g

CC(O)CN1CCN(CCSC(c2ccc(F)cc2)c2ccc(F)cc2)CC1 (stereo not drawn) [JJC8-089, 1-[4-(2-[(bis[4-fluorophenyl]methyl)thio]ethyl)piperazin-1-yl]propan-2-ol]
METH intake, LgA rats entire 6 h session ([1]; 30 mg/kg i.p., vs vehicle): significantly decreased
reduction of METH intake [1]: > 50%
METH intake, LgA rats first hour [1, 17]: only observed a group effect
METH intake, ShA rats 1 h session [1, 17]: only observed a group effect
saccharin (sweetened water) self-administration [2]: significantly reduced
locomotion [3]: without causing significant locomotor effects
half-life [4]: 14 min
Ki [5]: 16.7 nM
brain level [6, 18]: 7.6 ± 0.3 nmol/g
brain level [6, 19]: 3.6 ± 0.7 nmol/g
Kp ([6]; brain/plasma, ip, 10 mg/kg): 8 to 9
sigma-1/DAT binding ratio [7]: 0.24
affinity for sigma-1 receptors [7]: high affinities

NC(=O)C[S@@+]([O-])C(c1ccccc1)c1ccccc1 [R-MOD, [R]-2-[(diphenylmethyl)sulfinyl]acetamide, reference compound]
METH intake, LgA rats first hour [1, 20]: significantly decreased
METH intake, ShA rats 1 h session [1, 20]: significantly decreased
METH intake, LgA rats entire 6 h session ([1]; 100 mg/kg i.p., vs vehicle (p = 0.058)): nonsignificant
reduction of METH intake [1]: > 50%
saccharin (sweetened water) self-administration [2]: did not alter
locomotion [3]: did not alter
half-life [4]: 55 min
brain stimulation reward [14, 21]: enhanced
locomotion [15, 21]: increased

CCCCN1[C@@H]2CC[C@H]1CC(OC(c1ccc(F)cc1)c1ccc(F)cc1)C2 (stereo partly drawn) [JHW 007, reference compound]
METH self-administration [16, 22]: effectively block
cocaine self-administration [11, 22]: effectively block
sigma-1/DAT binding ratio [7]: 0.20-0.23

NC(=O)C[S+]([O-])C(c1ccccc1)c1ccccc1 (racemic) [(±)-modafinil]
METH self-administration ([16]; 300 mg/kg, very high dose, ref Reichel and See (2012)): significantly decreased
